Values after ≈ are worked out from the molar mass of the structure shown.
Columns and labels:
Babesia gibsoni = experiment: Antibabesial activity against Babesia gibsoni in dog erythrocytes after 72 hrs; format: functional, organism-based
Plasmodium falciparum = experiment: Antiplasmodial activity against chloroquine-susceptible Plasmodium falciparum FCR3 in human erythrocytes after 24 hrs; format: functional, organism-based; details: FCR3, 24 h
Method in brief: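 P. falciparum FCR-3 kept in culture and synchronized with 5% D-sorbitol, then washed in RPMI 1640. Infected RBCs resuspended at 0.25-0.50% parasitemia in RPMI 1640 with 10% human serum, 25 mM Hepes, gentamicin and Na2CO3, then incubated with test solution at 37 °C under 5% CO2. Stopped once controls reached 20% schizonts. Schizonts counted on Giemsa smears; IC50 read from the inhibition-versus-concentration graph.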

[1] = Cytotoxicity against dog RBC; format: cell-based, Canis lupus familiaris; details: erythrocyte
[2] = Cytotoxicity against human RBC; format: cell-based; details: erythrocyte

| IC50 (Babesia gibsoni) | IC50 (Plasmodium falciparum) | SMILES | Activity [1] | Activity [2] |
| --- | --- | --- | --- | --- |
| 4.7 µg/mL (≈ 7.41 µM) | 1.4 µg/mL (≈ 2.21 µM) | O=C(O[C@H]1O[C@H](COC(=O)c2cc(O)c(O)c3oc(=O)c4cc(O)c(O)c(O)c4c23)[C@@H](O)[C@H](O)[C@H]1O)c1cc(O)c(O)c(O)c1 | Non-toxic | Non-toxic |
| 35.2 µg/mL (≈ 59 µM) | 11 µg/mL (≈ 18.4 µM) | O=c1c(O[C@@H]2O[C@H](CO)[C@@H](O)[C@H](O)[C@H]2O[C@@H]2OC[C@@H](O)[C@H](O)[C@H]2O)c(-c2ccc(O)c(O)c2)oc2cc(O)cc(O)c12 | Non-toxic | Non-toxic |
| 7.5 µg/mL (≈ 22.6 µM) | 4.6 µg/mL (≈ 13.8 µM) | O=C(O[C@@H]1O[C@H](CO)[C@@H](O)[C@H](O)[C@H]1O)c1cc(O)c(O)c(O)c1 | Non-toxic | Non-toxic |

Second part, the compound before the results:

| SMILES | IC50 (Babesia gibsoni) | IC50 (Plasmodium falciparum) | Activity [1] | Activity [2] |
| --- | --- | --- | --- | --- |
| CC[C@H](CC[C@@H](C)[C@H]1CC[C@H]2[C@@H]3CC=C4C[C@@H](O)CC[C@]4(C)[C@H]3CC[C@]12C)C(C)C [BETA-SITOSTEROL] | 61.6 µg/mL (≈ 149 µM) | 32 µg/mL (≈ 77.2 µM) | Non-toxic | Non-toxic |
| CC(=O)NCC(=O)O.N=C(N)c1ccc(/N=N/Nc2ccc(C(=N)N)cc2)cc1 [DIMINAZEN ACETURATE] | 0.6 µg/mL |  |  |  |
| O=C(O)c1cc(O)c(O)c(O)c1 [GALLIC ACID] | 13.4 µg/mL (≈ 78.8 µM) | 14.8 µg/mL (≈ 87 µM) | Non-toxic | Non-toxic |

— ChEMBL document CHEMBL1158731, “Anti-babesial and anti-plasmodial compounds from Phyllanthus niruri” (J Nat Prod, 2005)
